ChEMBL document CHEMBL3352534, “A prodrug strategy for the oral delivery of a poorly soluble HCV NS5B thumb pocket 1 polymerase inhibitor using self-emulsifying drug delivery systems (SEDDS)” (Bioorg Med Chem Lett, 2015)

Key:
Liver microsome [1] = assay: Prodrug conversion in human liver microsomes assessed as half life
Liver microsome [2] = assay: Prodrug conversion in rat liver microsomes assessed as half life
[3] = Prodrug conversion in simulated gastric fluid assessed as half life; assay type: ADME; conditions: simulated gi fluid
Summary of the method: (§1)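 Incubations used 2 µM compound at 37 °C in either SGF (0.2% NaCl/HCl, pH 1.2, pepsin 3.2 mg/mL) or SIF (KH2PO4/NaOH, pH 7.5, pancreatin 10 mg/mL). Samples were quenched 1:2 with acetonitrile/methanol 1:1 and analysed by HPLC. t1/2 = 0.693/first-order disappearance rate.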

[4] = Prodrug conversion in simulated intestinal fluid assessed as half life; assay type: ADME; conditions: simulated gi fluid; summary of the method: as §1
Plasma [5] = assay: Prodrug conversion in human plasma assessed as half life
Plasma [6] = assay: Prodrug conversion in rat plasma assessed as half life; assay type: ADME, cell-free
Summary of the method: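 Rat plasma (from centrifuged whole blood) was incubated with 2 µM compound at 37 °C. Samples were quenched 1:3 with acetonitrile/methanol 1:1, centrifuged and analysed by HPLC-PDA. Half-life was taken as 0.693/first-order rate of loss of the starting compound.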

Intestine = assay: Prodrug conversion in rat intestinal microsomes assessed as half life
[7] = Prodrug conversion in human intestinal microsomes assessed as half life
Rattus norvegicus [8] = assay: Cmax in rat plasma assessed as (E)-3-(4-(1-(2-(5-chloropyrimidin-2-yl)-3-cyclopentyl-1-methyl-1H-indole-6-carboxamido)cyclobutanecarboxamido)-2-ethoxyphenyl)acrylic acid at 10 mg/kg, po using 10.6% PEG400, 5.4% Cremophor EL, 2.6% Labrasol, 1.4% Capmul MCM in water (80%) vehicle; assay type: ADME, organism-based; design: dose 10 mg/kg, route oral; conditions: in vivo
Summary of the method: (§2)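 Fasted rats were given a single 10 mg/kg oral dose, with n = 3 per dose and route. Plasma was extracted by solid-phase extraction. Analysis used HPLC with diode-array UV (200–400 nm, peak height at best S/N) or LC/MS. Calibration standards were made in blank plasma, with LOQ 7–14 ng/mL. Parameters came from noncompartmental analysis.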

Rattus norvegicus [9] = assay: AUC in rat plasma assessed as (E)-3-(4-(1-(2-(5-chloropyrimidin-2-yl)-3-cyclopentyl-1-methyl-1H-indole-6-carboxamido)cyclobutanecarboxamido)-2-ethoxyphenyl)acrylic acid at 10 mg/kg, po using 10.6% PEG400, 5.4% Cremophor EL, 2.6% Labrasol, 1.4% Capmul MCM in water (80%) vehicle; assay type: ADME, organism-based; design: dose 10 mg/kg, route oral; conditions: in vivo; summary of the method: as §2
[10] = Cmax in rat plasma at 10 mg/kg, po using 10.6% PEG400, 5.4% Cremophor EL, 2.6% Labrasol, 1.4% Capmul MCM in water (80%) vehicle; assay type: ADME, organism-based; design: dose 10 mg/kg, route oral; conditions: plasma; summary of the method: as §2
[11] = AUC in rat plasma at 10 mg/kg, po using 10.6% PEG400, 5.4% Cremophor EL, 2.6% Labrasol, 1.4% Capmul MCM in water (80%) vehicle; assay type: ADME, organism-based; design: dose 10 mg/kg, route oral; conditions: plasma; summary of the method: as §2

| t1/2 (Liver microsome [1]) [h] | t1/2 (Liver microsome [2]) [h] | t1/2 [3] [h] | t1/2 [4] [h] | t1/2 (Plasma [5]) [h] | t1/2 (Plasma [6]) [h] | t1/2 (Intestine) [h] | t1/2 [7] [h] | Cmax (Rattus norvegicus [8]) [nM] | AUC (Rattus norvegicus [9]) [µM·h] | Cmax [10] [nM] | AUC [11] [µM·h] | SMILES |
| --- | --- | --- | --- | --- | --- | --- | --- | --- | --- | --- | --- | --- |
| 5.57 | 7.92 | – | – | – | – | – | – | – | – | – | – | CCOc1cc(NC(=O)C2(NC(=O)c3ccc4c(C5CCCC5)c(-c5ncc(Cl)cn5)n(C)c4c3)CCC2)ccc1/C=C/C(=O)OC(=O)C[C@H](O)C(=O)O |
| – | – | > 5 | 0.067 | – | – | – | – | – | – | – | – | CCOc1cc(NC(=O)C2(NC(=O)c3ccc4c(C5CCCC5)c(-c5ncc(Cl)cn5)n(C)c4c3)CCC2)ccc1/C=C/C(=O)N[C@@H](CC(=O)O)C(N)=O |
| – | – | 0.533 | 4.23 | – | – | – | – | – | – | – | – | CCOc1cc(NC(=O)C2(NC(=O)c3ccc4c(C5CCCC5)c(-c5ncc(Cl)cn5)n(C)c4c3)CCC2)ccc1/C=C/C(=O)N[C@@H](CCC(=O)O)C(N)=O |
| – | – | 0.467 | – | – | – | – | – | – | – | – | – | CCOc1cc(NC(=O)C2(NC(=O)c3ccc4c(C5CCCC5)c(-c5ncc(Cl)cn5)n(C)c4c3)CCC2)ccc1/C=C/C(=O)N[C@@H](CCCNC(=N)N)C(N)=O |
| > 5 | 1.73 | 0.417 | – | – | – | – | – | – | – | – | – | CCOc1cc(NC(=O)C2(NC(=O)c3ccc4c(C5CCCC5)c(-c5ncc(Cl)cn5)n(C)c4c3)CCC2)ccc1/C=C/C(=O)OCC[N+](C)(C)C.[Br-] |
| 1.63 | 1.48 | – | – | – | – | – | – | – | – | – | – | CCOc1cc(NC(=O)C2(NC(=O)c3ccc4c(C5CCCC5)c(-c5ncc(Cl)cn5)n(C)c4c3)CCC2)ccc1/C=C/C(=O)NCCO |
| 1.3 | 2.25 | – | – | – | – | – | – | – | – | – | – | CCOc1cc(NC(=O)C2(NC(=O)c3ccc4c(C5CCCC5)c(-c5ncc(Cl)cn5)n(C)c4c3)CCC2)ccc1/C=C/C(=O)N(C)CCO |
| 3.1 | 1.17 | – | – | – | – | – | – | – | – | – | – | CCOc1cc(NC(=O)C2(NC(=O)c3ccc4c(C5CCCC5)c(-c5ncc(Cl)cn5)n(C)c4c3)CCC2)ccc1/C=C/C(=O)OCC(=O)O |
| > 5 | 3.07 | 0.333 | > 5 | > 5 | 8.18 | > 5 | > 5 | – | – | – | – | CCOC(=O)/C=C/c1ccc(NC(=O)C2(NC(=O)c3ccc4c(C5CCCC5)c(-c5ncc(Cl)cn5)n(C)c4c3)CCC2)cc1OCC |
| > 5 | 0.35 | 2.23 | > 5 | > 5 | 15.2 | > 5 | > 5 | – | – | – | – | CCCOC(=O)/C=C/c1ccc(NC(=O)C2(NC(=O)c3ccc4c(C5CCCC5)c(-c5ncc(Cl)cn5)n(C)c4c3)CCC2)cc1OCC |
| > 5 | 1.42 | 1.43 | > 5 | 6.18 | 18.02 | > 5 | > 5 | – | – | – | – | CCOc1cc(NC(=O)C2(NC(=O)c3ccc4c(C5CCCC5)c(-c5ncc(Cl)cn5)n(C)c4c3)CCC2)ccc1/C=C/C(=O)OCCC(C)C |
| 17.88 | 12.7 | 0.883 | – | – | – | – | – | 200 | 3.2 | 400 | 2.2 | CCCCCCOC(=O)/C=C/c1ccc(NC(=O)C2(NC(=O)c3ccc4c(C5CCCC5)c(-c5ncc(Cl)cn5)n(C)c4c3)CCC2)cc1OCC |
| > 5 | 0.233 | 1.75 | > 5 | > 5 | 1.3 | > 5 | > 5 | – | – | – | – | CCOc1cc(NC(=O)C2(NC(=O)c3ccc4c(C5CCCC5)c(-c5ncc(Cl)cn5)n(C)c4c3)CCC2)ccc1/C=C/C(=O)OCC(Cl)(Cl)Cl |
| > 5 | 2.17 | 1.83 | > 5 | > 5 | 2.23 | > 5 | > 5 | – | – | – | – | CCOc1cc(NC(=O)C2(NC(=O)c3ccc4c(C5CCCC5)c(-c5ncc(Cl)cn5)n(C)c4c3)CCC2)ccc1/C=C/C(=O)OCc1ccccc1 |
